Source: ChEMBL document CHEMBL5053483, “Structure-Activity Relationship Study of Dexrazoxane Analogues Reveals ICRF-193 as the Most Potent Bisdioxopiperazine against Anthracycline Toxicity to Cardiomyocytes Due to Its Strong Topoisomerase IIβ Interactions” (J Med Chem, 2021)
The source made the active and inactive calls. The calls are words filed in the database; no cut-off is given here.

What was measured:
[1] = system: Neonatal ventricular cardiomyocytes; assay: (§1) Cardioprotective activity against DAU-induced cardiotoxicity in Wistar rat neonatal ventricular cardiomyocytes preincubated for 3 hrs followed by DAU addition for 3 hrs and further incubated for 48 hrs in drug free medium by LDH assay; assay type: functional, tissue-based; conditions: time 6.0 hrs
Method in brief: (§2)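 Neonatal rat ventricular cardiomyocytes from collagenase II digests, preplated 2 h, 400 000 cells/well. Kept in serum- and pyruvate-free DMEM/F12. Cells pretreated 3 h with compound (10–100 μM), then co-incubated 3 h with 1.2 μM daunorubicin or without it. After 48 h in drug-free medium, LDH released to the medium was measured at 340 nm as percent of total LDH; four experiments.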

[2] = system: HL-60; assay: Antiproliferative activity against human HL-60 cells at 100 uM after 72 hrs by XTT assay; assay type: functional, cell-based
Method in brief: (§3)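 HL-60 (ATCC) grown in RPMI-1640 with 10% FBS and antibiotics at 37 °C, 5% CO2. Seeded at 10 000 cells/well, exposed to compound for 72 h. XTT/PMS (1 mg/mL XTT, 50 μM PMS in PBS) added, absorbance read at 450 nm after 4 h. Results as percent of DMSO control; four independent experiments.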

[3] = system: HL-60; assay: Antiproliferative activity against human HL-60 cells assessed as increase in daunorubicin activity at 100 uM after 72 hrs in presence of 15 nM of daunorubicin by XTT assay
[4] = Cytotoxicity against Wistar rat neonatal ventricular cardiomyocytes at 1.2 uM by LDH assay; assay type: tissue-based; method in brief: as §2
[5] = system: HL-60; assay: Antiproliferative activity against human HL-60 cells after 72 hrs by XTT assay; assay type: functional, cell-based; conditions: HL-60, 72 h; method in brief: as §3
[6] = molecular target: DNA topoisomerase 2-beta (Homo sapiens, UniProt Q02880); assay: Inhibition of human TOP2B assessed as reduction in […] using kDNA as substrate incubated for 30 min
Method in brief: (§4)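 Recombinant human TOP2A or TOP2B incubated with kDNA for 30 min at 37 °C. Buffer: 55 mM Tris-HCl pH 7.5, 135 mM NaCl, 10 mM MgCl2, 5 mM DTT, 0.1 mM EDTA, 3 mM ATP, 100 μg/mL BSA, 1% final DMSO. Compounds tested at 1–1000 μM. Products resolved on 1% agarose, SYBR Safe stained. Signal normalized to the untreated control on the same gel; three measurements.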

[7] = as §1; assay type: functional, tissue-based; method in brief: as §2
[8] = Metal chelating activity assessed as displacement of Fe3+ from DAU-Fe3+ complex measured for 10 mins by spectrophotometric method
Method in brief: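 DAU–Fe3+ complex (3:1) placed in 50 mM Tris/150 mM KCl, pH 7.4, room temperature, at 45 μM DAU and 15 μM Fe3+ final. After 3 min of equilibration, compound (100 μM) was added, with EDTA or SIH as reference chelators. Absorbance at 600 nm followed for 10 min, and the endpoint absorbance was compared.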

[9] = molecular target: DNA topoisomerase 2-alpha (Homo sapiens, UniProt P11388); assay: Inhibition of human TOP2A assessed as reduction in […] using kDNA as substrate incubated for 30 min; method in brief: as §4
Chain of DNA topoisomerase 2-alpha (P11388 whole entry): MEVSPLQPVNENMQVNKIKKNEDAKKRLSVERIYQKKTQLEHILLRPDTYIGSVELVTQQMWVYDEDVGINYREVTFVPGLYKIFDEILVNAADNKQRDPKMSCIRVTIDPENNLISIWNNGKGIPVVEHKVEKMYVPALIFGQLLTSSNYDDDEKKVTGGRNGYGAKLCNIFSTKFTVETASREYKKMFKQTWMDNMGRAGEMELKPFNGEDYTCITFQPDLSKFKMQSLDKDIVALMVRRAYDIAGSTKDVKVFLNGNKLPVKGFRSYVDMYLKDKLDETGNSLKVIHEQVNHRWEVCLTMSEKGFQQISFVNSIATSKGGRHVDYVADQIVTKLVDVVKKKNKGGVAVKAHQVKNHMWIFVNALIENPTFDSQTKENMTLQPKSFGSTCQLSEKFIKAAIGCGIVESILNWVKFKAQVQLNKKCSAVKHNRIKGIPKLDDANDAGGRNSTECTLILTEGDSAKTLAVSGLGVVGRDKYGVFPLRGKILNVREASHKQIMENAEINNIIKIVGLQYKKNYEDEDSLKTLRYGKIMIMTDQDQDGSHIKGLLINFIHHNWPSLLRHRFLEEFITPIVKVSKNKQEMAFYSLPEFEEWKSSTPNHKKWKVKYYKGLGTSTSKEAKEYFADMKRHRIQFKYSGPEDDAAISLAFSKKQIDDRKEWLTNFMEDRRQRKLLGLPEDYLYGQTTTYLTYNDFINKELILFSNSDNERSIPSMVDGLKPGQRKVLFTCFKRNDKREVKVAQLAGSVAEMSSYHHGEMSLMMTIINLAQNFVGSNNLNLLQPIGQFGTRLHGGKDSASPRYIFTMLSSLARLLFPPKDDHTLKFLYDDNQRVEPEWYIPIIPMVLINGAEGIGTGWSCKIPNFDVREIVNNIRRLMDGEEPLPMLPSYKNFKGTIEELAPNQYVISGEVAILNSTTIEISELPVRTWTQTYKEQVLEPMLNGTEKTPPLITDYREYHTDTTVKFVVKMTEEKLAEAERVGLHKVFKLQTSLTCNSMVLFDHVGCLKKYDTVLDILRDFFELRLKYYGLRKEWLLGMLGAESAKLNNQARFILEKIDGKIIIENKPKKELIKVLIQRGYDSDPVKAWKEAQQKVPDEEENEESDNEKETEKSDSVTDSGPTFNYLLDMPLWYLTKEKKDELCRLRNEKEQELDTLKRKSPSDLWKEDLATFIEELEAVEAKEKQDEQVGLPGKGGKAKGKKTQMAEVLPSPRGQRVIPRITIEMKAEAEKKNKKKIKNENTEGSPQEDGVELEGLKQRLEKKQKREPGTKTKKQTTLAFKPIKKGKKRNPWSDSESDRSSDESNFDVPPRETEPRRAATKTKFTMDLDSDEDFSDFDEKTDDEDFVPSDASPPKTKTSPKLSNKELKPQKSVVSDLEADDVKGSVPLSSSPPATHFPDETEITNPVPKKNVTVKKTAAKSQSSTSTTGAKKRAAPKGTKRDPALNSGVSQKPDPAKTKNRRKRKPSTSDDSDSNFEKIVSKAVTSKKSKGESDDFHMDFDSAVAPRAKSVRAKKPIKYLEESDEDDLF

Chain of DNA topoisomerase 2-beta (Q02880 whole entry): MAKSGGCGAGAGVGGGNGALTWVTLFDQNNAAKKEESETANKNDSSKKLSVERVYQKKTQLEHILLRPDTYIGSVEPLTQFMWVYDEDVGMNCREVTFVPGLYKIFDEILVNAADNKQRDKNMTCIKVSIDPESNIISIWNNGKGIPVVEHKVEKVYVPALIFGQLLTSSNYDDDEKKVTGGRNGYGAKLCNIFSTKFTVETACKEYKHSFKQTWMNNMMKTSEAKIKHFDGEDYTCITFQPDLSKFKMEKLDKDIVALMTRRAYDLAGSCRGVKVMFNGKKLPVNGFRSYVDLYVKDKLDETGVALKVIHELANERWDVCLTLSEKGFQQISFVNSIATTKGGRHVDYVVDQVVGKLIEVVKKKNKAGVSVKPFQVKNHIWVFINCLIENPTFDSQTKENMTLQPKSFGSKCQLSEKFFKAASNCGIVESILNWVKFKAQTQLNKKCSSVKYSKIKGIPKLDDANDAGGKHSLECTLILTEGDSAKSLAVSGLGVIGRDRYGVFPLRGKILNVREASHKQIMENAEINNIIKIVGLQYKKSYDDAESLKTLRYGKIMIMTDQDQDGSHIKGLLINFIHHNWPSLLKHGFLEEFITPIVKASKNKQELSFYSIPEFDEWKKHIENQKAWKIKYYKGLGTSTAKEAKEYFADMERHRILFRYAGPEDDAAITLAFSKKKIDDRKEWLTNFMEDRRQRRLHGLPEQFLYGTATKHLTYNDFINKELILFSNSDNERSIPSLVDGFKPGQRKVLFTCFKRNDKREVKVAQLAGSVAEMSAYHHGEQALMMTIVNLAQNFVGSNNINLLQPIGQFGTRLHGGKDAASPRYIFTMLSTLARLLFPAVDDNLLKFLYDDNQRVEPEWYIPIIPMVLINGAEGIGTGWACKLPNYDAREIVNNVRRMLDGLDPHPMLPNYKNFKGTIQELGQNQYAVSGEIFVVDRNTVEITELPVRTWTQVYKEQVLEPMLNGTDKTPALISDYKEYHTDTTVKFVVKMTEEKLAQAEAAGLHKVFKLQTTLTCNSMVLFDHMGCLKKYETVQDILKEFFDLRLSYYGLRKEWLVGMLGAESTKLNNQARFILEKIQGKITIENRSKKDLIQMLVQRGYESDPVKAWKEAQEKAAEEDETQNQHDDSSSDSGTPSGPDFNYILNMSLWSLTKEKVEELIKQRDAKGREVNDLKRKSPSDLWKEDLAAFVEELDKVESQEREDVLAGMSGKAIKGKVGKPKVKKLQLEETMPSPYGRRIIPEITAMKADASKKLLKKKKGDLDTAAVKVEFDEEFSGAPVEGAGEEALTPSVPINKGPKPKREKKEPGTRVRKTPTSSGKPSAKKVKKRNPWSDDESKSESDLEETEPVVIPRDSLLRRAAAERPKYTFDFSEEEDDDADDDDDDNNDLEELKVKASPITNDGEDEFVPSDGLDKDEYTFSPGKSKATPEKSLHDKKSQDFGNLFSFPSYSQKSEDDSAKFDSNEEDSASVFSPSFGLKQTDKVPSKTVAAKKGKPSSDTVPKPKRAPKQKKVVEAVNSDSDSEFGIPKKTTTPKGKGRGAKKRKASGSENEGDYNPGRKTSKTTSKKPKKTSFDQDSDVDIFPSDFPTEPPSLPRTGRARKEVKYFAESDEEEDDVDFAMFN

Q: With `CC(C)(CN1CC(=O)NC(=O)C1)N1CC(=O)NC(=O)C1` as the compound, how does the Activity [1] read?
A: The Activity was “inactive”.

Q: With `CN(CCN(C)C1CC(=O)NC1=O)C1CC(=O)NC1=O` (stereo unspecified) as the compound, how does the Activity [2] read?
A: The Activity was “Active”.

Q: What about the Activity [3] of the same compound?
A: Its Activity is “Active”.

Q: With `O=C1CN(CC(O)CN2CC(=O)NC(=O)C2)CC(=O)N1` as the compound, how does the Activity [2] read?
A: The Activity was “Active”.

Q: Which Activity [4] does the source give for `COc1cccc2c1C(=O)c1c(O)c3c(c(O)c1C2=O)C[C@@](O)(C(C)=O)C[C@@H]3O[C@H]1C[C@H](N)[C@H](O)[C@H](C)O1` [DAUNORUBICIN] here?
A: The Activity was 40%.

Q: What about the IC50 [5] of the same compound?
A: Its IC50 is 0.015 µM.

Q: Which IC50 [6] does the source give for `C[C@@H](CN1CC(=O)NC(=O)C1)N1CC(=O)NC(=O)C1` [DEXRAZOXANE] here?
A: The IC50 was 50 µM.

Q: And the EC50 [7]?
A: The EC50 was 101 µM.

Q: And the Activity [8]?
A: Its Activity is 77%.

Q: And the IC50 [9]?
A: Its IC50 is 40 µM.

Q: What about the IC50 [5] of the same compound?
A: Its IC50 is 18 µM.
